For experiment [1], the system named is HEK-293T. Description: Induction myristoylated AKT2 M225G mutant Ser473 hyperphosphorylation expressed in HEK293T cells at 10 uM after 30 mins by immunoblotting. Format: cell-based. Background: A western blot detects proteins with antibodies after separation by electrophoresis.
Experiment [2] addresses RAC-alpha serine/threonine-protein kinase (Homo sapiens, UniProt P31749, M227G). The experiment can be described thus: Inhibition of myristoylated AKT1 M227G mutant expressed in HEK293T cells by in vitro immunoprecipitation kinase assay. It counts as cell-based, HEK-293T. The essentials:
(§1)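 Myristoylated HA-tagged Akt (wild-type or analog-sensitive isoforms) was transfected by Lipofectamine into HEK293T cells. Cells were lysed in Tris pH 7.5/NaCl/EDTA/EGTA/Triton buffer with protease and phosphatase inhibitors. Akt was immunoprecipitated overnight at 4°C on BSA-blocked anti-HA matrix, and the washed immunoprecipitate was used for the in vitro kinase assay. IC50 was determined from kinase activity.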

Experiment [3] deals with T1, RAC-alpha serine/threonine-protein kinase (Homo sapiens, UniProt P31749). The experiment can be described thus: Induction of AKT1 Thr308 phosphorylation expressed in IGF1-stimulated HEK293 cells treated 20 mins before IGF1 stimulation by immunoblotting. It counts as cell-based. The method, boiled down:
(§2)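 HEK293 cells (not transfected), serum-starved overnight, then given inhibitor for 20 min before 50 ng/ml IGF-1 for a further 10 min. Cells detached in ice-cold Ca/Mg-free PBS with 0.04% EDTA and lysed in Tris pH 7.5 Triton buffer with protease/phosphatase inhibitors. Lysates cleared at 14000 g, protein equalised by Bradford, and pThr308, pSer473 and GSK3β pSer9 read by immunoblot with ECL.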

The nature of experiment [4]: Inhibition of myristoylated AKT3 M229G mutant expressed in HEK293T cells by in vitro immunoprecipitation kinase assay. It counts as cell-based. The conditions noted are these: hek-293t. The essentials:
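Myristoylated HA-tagged Akt3 was expressed in HEK293T cells, which were lysed in Tris pH 7.5 buffer containing Triton X, protease and phosphatase inhibitors. Lysates were protein-normalised and immunoprecipitated overnight at 4°C on BSA-blocked anti-HA matrix. Kinase activity of the immunoprecipitate was measured in vitro across inhibitor concentrations to derive IC50.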

The target in experiment [5] is T1, RAC-alpha serine/threonine-protein kinase. The experiment can be described thus: Inhibition of myristoylated wild type AKT1 expressed in HEK293T cells by in vitro immunoprecipitation kinase assay. It counts as cell-based, HEK-293T. The method, boiled down: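 Myristoylated HA-tagged wild-type or analog-sensitive Akt1/2/3 expressed in HEK293T cells, then immunoprecipitated on anti-HA matrix. The immunoprecipitate was used in an in vitro kinase assay with Tris pH 7.5 buffer containing 10 mM MgCl2, β-glycerophosphate, orthovanadate and 2 mM DTT. IC50 determined from inhibitor titration.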

Experiment [6] concerns HEK-293T. The experiment can be described thus: Induction of myristoylated AKT2 M225G and kinase dead D289A mutant Thr308 hyperphosphorylation expressed in HEK293T cells at 10 uM after 30 mins by immunoblotting. Format: cell-based.
The test system of experiment [7] is RAC-alpha serine/threonine-protein kinase (Homo sapiens), P31749 [M227G]. Description: Induction of myristoylated AKT1 M227G mutant Ser473 hyperphosphorylation expressed in HEK293 cells after 30 mins by immunoblotting. The conditions noted are these: HEK-293.
For experiment [8] the test system is unchanged. Description: Inhibition of myristoylated AKT1 M227G mutant expressed in HEK293T cells assessed as reduction of GSK3-beta Ser9 phosphorylation after 30 mins by immunoblotting. Format: cell-based. The conditions noted are these: HEK-293T.
For experiment [9] the test system is unchanged. Description: Induction of myristoylated AKT1 M227G mutant Thr308 hyperphosphorylation expressed in HEK293 cells after 30 mins by immunoblotting. The settings on record: HEK-293.
Experiment [10] deals with HEK-293T. Description: Induction of nonmyristoylated AKT2 M225G and kinase dead D289A mutant Thr308 hyperphosphorylation expressed in HEK293T cells at 10 uM after 30 mins by immunoblotting. It counts as cell-based.
For experiment [11], the target named is T1, RAC-alpha serine/threonine-protein kinase. The experiment can be described thus: Induction of AKT1 Ser473 phosphorylation expressed in IGF1-stimulated HEK293 cells treated 20 mins before IGF1 stimulation by immunoblotting. Format: cell-based. The method, boiled down: as §2
For experiment [12] the target is unchanged. The experiment can be described thus: Inhibition of wild type AKT1 expressed in HEK293 cells assessed as reduction of IGF1-induced GSK3-beta Ser9 phosphorylation treated 20 mins before IGF1 stimulation by immunoblotting. It counts as cell-based. The method, boiled down:
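Untransfected HEK293 cells carrying endogenous Akt were serum-starved overnight. They were treated with compound for 20 min, then stimulated with 50 ng/ml IGF-1 for 10 min. DMSO stocks were diluted 1:1000. Lysates in Tris pH 7.5/Triton buffer with phosphatase inhibitors were immunoblotted for GSK3β Ser9 and Akt Thr308/Ser473 phosphorylation, read by ECL.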

The test system of experiment [13] is HEK-293T. Description: Induction of myristoylated AKT3 M229G mutant Ser473 hyperphosphorylation expressed in HEK293T cells at 10 uM after 30 mins by immunoblotting. Format: cell-based.
Experiment [14] has as its system HEK-293T. The experiment can be described thus: Induction myristoylated AKT2 M225G mutant Thr308 hyperphosphorylation expressed in HEK293T cells at 10 uM after 30 mins by immunoblotting. It counts as cell-based.
A short description of experiment [15]: Inhibition of myristoylated AKT2 M225G mutant expressed in HEK293T cells by in vitro immunoprecipitation kinase assay. Format: cell-based. The settings on record: hek-293t. The essentials:
as §1

The test system of experiment [16] is HEK-293T. Description: Induction of myristoylated AKT3 M229G mutant Thr308 hyperphosphorylation expressed in HEK293T cells at 10 uM after 30 mins by immunoblotting. It counts as cell-based.

Structures are written as SMILES. The source made the active and inactive calls. The rule behind the calls is not given here.

T1 sequence (P31749 whole entry): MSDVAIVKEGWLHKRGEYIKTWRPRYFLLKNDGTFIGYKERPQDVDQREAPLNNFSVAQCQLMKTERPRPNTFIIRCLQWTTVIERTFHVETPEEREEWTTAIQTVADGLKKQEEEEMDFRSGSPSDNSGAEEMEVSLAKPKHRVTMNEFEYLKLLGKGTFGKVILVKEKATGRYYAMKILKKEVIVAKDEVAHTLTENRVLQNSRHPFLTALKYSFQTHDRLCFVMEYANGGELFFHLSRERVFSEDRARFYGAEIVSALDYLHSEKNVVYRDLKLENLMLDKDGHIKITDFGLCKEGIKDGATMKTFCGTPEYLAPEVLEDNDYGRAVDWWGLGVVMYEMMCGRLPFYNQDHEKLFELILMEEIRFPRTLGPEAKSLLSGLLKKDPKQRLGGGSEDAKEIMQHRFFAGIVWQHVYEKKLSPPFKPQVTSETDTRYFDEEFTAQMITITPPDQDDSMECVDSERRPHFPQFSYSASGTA
Chain of RAC-alpha serine/threonine-protein kinase (Homo sapiens), P31749 [M227G] (P31749 whole entry M227G): as the sequence (P31749 whole entry) above, with M227G counted along it
Chain of RAC-alpha serine/threonine-protein kinase (Homo sapiens, UniProt P31749, M227G) (P31749 whole entry M227G, canonical isoform): as the sequence (P31749 whole entry) above, with M227G counted along it

In the case of `CC(C)(C)n1nc(Cc2cccc(I)c2)c2c(N)ncnc21`, the result with HEK-293T [1], in the experiment on HEK-293T [6], with HEK-293T [10], in the experiment on HEK-293T [13], in the experiment on HEK-293T [14] and with HEK-293T [16] was Active. Moreover, the 50% inhibitory concentration (IC50) (as a rule, the concentration that gives 50% inhibition) in experiment [2] is 28 nM; in [4], 120 nM; in experiment [5], more than 10000 nM; in experiment [15], 240 nM. Further, the result in experiment [3] and in experiment [11] was inactive. The Activity entry in [7] and in experiment [9] was “Dose-dependent effect” in each case. Also, the inhibition entry in experiment [8] is “Active”. Also, the inhibition entry in experiment [12] is “inactive”.
